Calls of active or inactive are those of the source. No cut-off for these calls is given here.

Assay [1] relates to MDA-MB-231. Put plainly: Growth inhibition of human MDA-MB-231 cells after 4 days by WST8 assay. The settings on record: MDA-MB-231, 96 h.
In assay [2] the test system is MDA-MB-231. Put plainly: Induction of cell death in human MDA-MB-231 cells at 1 uM after 48 hrs by trypan blue assay. Type of assay: functional. The procedure, abridged:
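MDA-MB-231 breast cancer cells exposed to compound for 48 hours. Viability scored by trypan blue exclusion. Read-out is percentage of cells dead.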

In assay [3] the test system is MDA-MB-231. Put plainly: Induction of degradation of cIAP1 in human MDA-MB-231 cells after 24 hrs by Western blot analysis. The assay is classed as functional, cell-based. The procedure, abridged:
(§1)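 MDA-MB-231 breast cancer cells exposed to a range of concentrations for 24 hours; lysate proteins probed by Western blot with specific antibodies against cIAP-1, caspase-8, and pro- and cleaved PARP.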

Assay [4] concerns MDA-MB-231. Put plainly: Induction of cell death in human MDA-MB-231 cells after 48 hrs by trypan blue assay. The assay is classed as functional, cell-based. In short, it runs like this:
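MDA-MB-231 breast cancer cells exposed to a range of compound concentrations for 48 hours; viability scored by trypan blue exclusion; percent dead cells reported.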

Assay [5] concerns MDA-MB-231. Put plainly: Induction of poly(ADP-ribose) polymerase cleavage in human MDA-MB-231 cells within 24 hrs by Western blot analysis. Type of assay: functional, cell-based. The procedure, abridged:
as §1

The subject of assay [6] is MDA-MB-231. Put plainly: Induction of caspase 8 processing in human MDA-MB-231 cells within 24 hrs by Western blot analysis. The assay is classed as functional, cell-based. In short, it runs like this:
as §1

Assay [7] has as its system MDA-MB-231. Put plainly: Induction of degradation of cIAP1 in human MDA-MB-231 cells upto 100 nM after 24 hrs by Western blot analysis. Type of assay: functional, cell-based. In short, it runs like this:
as §1

The molecule `CN[C@@H](C)C(=O)N[C@H]1Cc2ccccc2[C@H]2CCC[C@@H](C(=O)NC(c3ccccc3)c3ccccc3)N2C1=O` had a concentration for half-maximal inhibition (IC50) in assay [1] of 1370 nM. Further, the Activity was below 20% in assay [2] and “Dose-dependent effect” in assay [4]. Moreover, the outcome in assay [3] was Active.
For `CN[C@@H](C)C(=O)N[C@H]1Cc2ccccc2[C@H]2CC[C@@H](C(=O)N[C@@H]3CCCc4ccccc43)N2C1=O`, the Activity entry in assay [5] is “Dose-dependent effect”; in assay [6], “Dose-dependent effect”; in assay [2], 75%; in assay [4], “Dose-dependent effect”. Moreover, the outcome in assay [3] and in assay [7] was Active.
On to `CN[C@@H](C)C(=O)N[C@H]1Cc2ccccc2[C@H]2CC[C@@H](C(=O)NC(c3ccccc3)c3ccccc3)N2C1=O`, for which, in assay [3], the outcome was Active. Besides, in assay [4], the Activity entry is “Dose-dependent effect”.

(Values after ChEMBL document CHEMBL1140231, “Design, synthesis, and evaluation of tricyclic, conformationally constrained small-molecule mimetics of second mitochondria-derived activator of caspases” (J Med Chem, 2008).)
